Shown are actives, neighbours in structure and some others; about 3.1% of the full set was active somewhere.
ADAM10 inh: inhibitors of human ADAM10. O14672. recombinant ADAM10, EDANS/DABCYL FRET peptide cleavage, 3 h. inhibition, % at 7 µM. actives 0.62% (n = 370,000);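 active means inhibition above a per-campaign cutoff equal to the mean of compounds falling between control-based bounds plus 3 SD, cut at about 20% in these data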;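 further: 0% = DMSO wells while the 100% control is not disclosed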
Target sequence (O14672 214-748 limits assumed): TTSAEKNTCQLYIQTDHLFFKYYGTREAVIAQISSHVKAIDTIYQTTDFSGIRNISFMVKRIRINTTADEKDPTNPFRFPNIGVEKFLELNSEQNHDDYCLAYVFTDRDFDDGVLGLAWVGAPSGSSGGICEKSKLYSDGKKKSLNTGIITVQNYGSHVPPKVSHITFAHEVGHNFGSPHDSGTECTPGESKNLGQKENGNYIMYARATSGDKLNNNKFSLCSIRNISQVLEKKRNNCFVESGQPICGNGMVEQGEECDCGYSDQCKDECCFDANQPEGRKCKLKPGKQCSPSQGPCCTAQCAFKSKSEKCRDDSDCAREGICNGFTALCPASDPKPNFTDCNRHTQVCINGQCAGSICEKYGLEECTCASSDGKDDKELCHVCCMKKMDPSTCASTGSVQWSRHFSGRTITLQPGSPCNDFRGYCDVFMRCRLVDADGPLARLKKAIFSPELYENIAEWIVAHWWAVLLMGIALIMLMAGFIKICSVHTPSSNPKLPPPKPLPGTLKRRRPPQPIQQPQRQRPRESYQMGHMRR
aDG glyco act: increases alpha dystroglycan glycosylation. Pro5-aDG cells, alpha-DG glycosylation AlphaScreen (IIH6); 0% Pro5, 100% B10-LARGE cell signal. activation, % at 10 µM. actives 0.22% (n = 360,000). AID 624168;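 active means activation of at least 8% versus controls, or a plate z-score of at least 8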;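 further: Pro5 are CHO cells carrying HIG-tagged alpha-DG that lacks glycosylation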
V-ATPase pH: yeast V-ATPase proton transport regulation by pHLuorin; S. cerevisiae, pHLuorin cytosolic pH fluorescence; actives 0.37% (n = 350,000); response, % at 10 µM; in the data active means response mostly above about 7.3%, no sharp cut-off; inactive means mostly below about 5.4%; further: actives read high
Lipid droplet: modulators of hepatic lipid droplet formation; actives 0.4% (n = 240,000); AML12 mouse hepatocytes, oleate lipid droplets, BODIPY imaging; inhibition, % at 6.5 µM; AID 1656;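 active means lipid droplet intensity inhibited by at least 50%, with more than 500 cells counted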
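Assay system: AML12 mouse liver cells | Compound: 6.5 µM single-point dosing | Schedule: Overnight exposure | Technique: Fluorescence imaging, 20x objective, two fields per well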
ADAM17 inh: ADAM17 inhibition, QFRET primary screen; AID 720648; inhibition, % at 6.95 µM; recombinant ADAM17, EDANS/DABCYL FRET peptide cleavage; P78536; actives 0.83% (n = 370,000);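 active means inhibition above the mean of compounds lying between control limits plus 3 SD, set per campaign, cut at about 8.5% in these data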;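 further: 0% = DMSO-only wells as the low control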
MPTP inh: blocks calcium-induced mitochondrial swelling; inhibition, % at 10 µM; AID 602449; isolated mouse mitochondria, Ca2+ swelling absorbance, 30 min; actives 1.4% (n = 360,000);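 active means inhibition of 50% or more, scaled per plate between neutral and stimulator controls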;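 further: 0% = DMSO wells given calcium and 100% = 1 mM EGTA wells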
MPTP counter: membrane potential counter-screen of mitochondrial pore inhibitors | actives 78% (n = 5,000) | isolated mitochondria, Rhodamine 123 fluorescence | inhibition, % at 10 µM | shares compounds with MPTP inh | AID 624504; in the data active means inhibition above about 22%;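 further: 0% = DMSO vehicle and 100% = positive control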
MPTP swell DR: dose response confirmation of mitochondrial permeability transition pore inhibitors; isolated mitochondria swelling, absorbance; IC50, µM; shares compounds with MPTP inh; actives 58% (n = 780); in the data active means IC50 below about 20 µM
MPTP cs DR: active in counter-screen for permeability transition pore inhibitors; shares compounds with MPTP inh; isolated mitochondria counterscreen, fluorescence read-out; IC50, µM; actives 49% (n = 780); AID 651564; in the data active means IC50 below about 80 µM
Starred values were filed as active, the others as inactive; i = inactive; / = not tested or not shown.

SMILES	ADAM10 inh	aDG glyco act	V-ATPase pH	Lipid droplet	ADAM17 inh	MPTP inh	MPTP counter	others
CCCC[C@H](C(=O)N(CC)c1ccccc1)[C@@H](O)c1ccc(C(C)=O)cc1	-8	/	/	/	-6	/	/
COc1ccc(N=C2SCC(c3ccc([N+](=O)[O-])cc3)=NN2CCO)cc1	3	0	0	26	4	8	/
C#CCNC(=O)C[C@H]1C(=O)N(Cc2ccc(OC)cc2)C2=CCCCC[C@@]21C(=O)OC	1	/	/	/	-1	/	/
COc1ccc(-c2cc3c(=O)n(CC(=O)NCCCN4CCC(Cc5ccccc5)CC4)ncn3n2)cc1	-17	6	-4	-88	-9	85*	18
Cc1ccc(-n2c(SCC(=O)c3ccccc3Cl)nnc2-c2cnccn2)cc1	-1	/	/	/	-2	/	/
CC(C)c1ccc(NC(=S)NC2CCCCCC2)cc1	3	3	2	-10	-2	74*	87*
O=C(Nc1cccc(C(F)(F)F)c1)C1CCCCC1	1	0	1	0	-2	-3	/
CCOC(=O)[C@@]12CN(C(=O)OC(C)(C)C)CC=C1N(Cc1ccc(OC)cc1)C(=O)[C@H]2CC(=O)NCCC(C)C	2	/	/	/	1	/	/
Cc1cccc(-c2cccc3c4c([nH]c23)[C@@H]2C[C@H](N(C)C(=O)c3ccco3)[C@H]([C@H](C)O)C(=O)N2CC4)c1	-31	/	/	/	-11	/	/
Cc1cccc(Nc2nc(N3CCN(C)CC3)nc(N)c2[N+](=O)[O-])c1	-7	0	0	-8	4	69*	-15	MPTP swell DR=i;MPTP cs DR=>80
Cc1ccc(S(=O)(=O)NCc2ccc(C(=O)NCCN(Cc3ccccc3)C(C)C)cc2)cc1	0	5	0	-30	-1	51*	71*
CCSc1nnc(NC(=O)Nc2cccc(C)c2)s1	2	0	1	-3	-1	82*	84*
COc1ccc(NC2=CC(=O)CC(c3ccccc3)C2)c(OC)c1 (stereo unspecified)	-7	0	2	/	-4	-1	/
Cc1cccc(Cn2cc(COC(=O)NCCc3c[nH]c4ccccc34)nn2)c1	6	/	/	/	-1	/	/
COc1ccc(NS(=O)(=O)c2ccc(N3CCOCC3)c(NC(=O)c3ccc(F)cc3)c2)cc1	14	0	2	3	5	73*	17	MPTP swell DR=>100;MPTP cs DR=>80
COc1cccc(NC(=O)C2CCCN2C(=O)Nc2ccc(Cl)cc2)c1 (stereo unspecified)	-5	/	/	/	-2	/	/
C#CCN1CC(N(C)CCCO)CS1(=O)=O (stereo unspecified)	-3	/	/	/	-1	/	/
COC(=O)[C@H](C(C)C)N1Cc2nnn(CC3CCCCC3)c2-c2ccccc2S1(=O)=O	12	/	/	/	6	/	/
CCN1C(=O)[C@H]2[C@@H](c3ccc(C)cc3)N3C(=O)N(c4ccc(C(F)(F)F)cc4)C(=O)[C@@]3(CC(C)C)[C@H]2C1=O	8	0	-5	-13	3	94*	98*
S=C(Nc1ccc(Oc2ccccc2)cc1)NC1CCCCCC1	0	2	2	-1	9.5*	96*	89*
COC(=O)C1CCCN(C(=O)C(Cc2ccc3c(c2)OCO3)NC(C)=O)C1 (stereo unspecified)	-2	/	/	/	2	/	/
O=C(NCCN1C(=O)S/C(=C\c2ccc(Cl)c(Cl)c2)C1=O)c1ccc2c(c1)C(=O)N(Cc1ccncc1)C2=O	-2	0	-5	5	-3	56*	20*
CCC(C)N(C(C)CC)S(=O)(=O)c1ccc2[nH]c(=O)oc2c1 (stereo unspecified)	-8	/	/	/	0	/	/
COc1ccc(N2COC3c4cccc5cccc(c45)C32)cc1 (stereo unspecified)	-7	0	-2	-4	-6	2	/
COC(=O)[C@]12C[C@H](CC(=O)NCc3cccc(C(F)(F)F)c3)C(=O)N(CCc3ccc(OC)c(OC)c3)C1=C[C@H](C(C)(C)C)O[C@@H]2C	12	/	/	/	7	/	/
O=C(NC(=S)Nc1ccc(CN2CCCCC2)cc1)c1cccc(OCc2ccccc2)c1	5	1	6	/	3	84*	-3	MPTP swell DR=i;MPTP cs DR=>80
